Assay outcomes: PubChem BioAssay, several laboratories
Hits are enriched below; roughly 9% of the tested compounds scored in any of these assays.
M1 agonist – activates the M1 muscarinic receptor. CHO-M1 cells, Fluo-4 calcium fluorescence, agonist mode; hits give high values. B-score at 10 µM. hit rate 3% among 64,000;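 active = fluorescence rise, raw or as B-score row- and column-corrected plate score, outside the 99.7% band of its plate's samples, either direction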
AP ELISA ortho – alternative pathway complement inhibition, orthogonal assay; Human serum alternative complement pathway, LPS-coated ELISA, C3 deposition; tested in compound mixtures; inhibition, % at 5 µM; hit rate 0.08% among 62,000; AID 1235;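 active = inhibition above 30% in each of the two pooled mixtures holding the compound, so the lower value exceeds 30%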;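 also: 0% = serum in Mg-EGTA without compound and 100% = EDTA serum blank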
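Assay system: Human serum alternative complement pathway, C3 deposition on LPS-coated wells | Incubation: 1 h serum-compound exposure at 37 °C | Doses: 5 µM per compound in ten-compound mixtures | Read-out: Percent inhibition | Technique: ELISA with HRP anti-human C3 antibody, TMB substrate, absorbance 450 nm | Replication: Two pool placements per compound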
M1 antag – antagonists of rat M1 muscarinic receptor; P08482; CHO-M1 cells, Fluo-4 calcium, ACh EC80 antagonist mode; hits give low values; B-score at 10 µM; hit rate 3.4% among 64,000; AID 628;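 active = calcium fluorescence response, raw or row-and-column corrected B-score, differing from the plate sample mean either way at a set confidence level, mostly lower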
Htt clearance – mutant huntingtin protein clearance. hit rate 0.42% among 47,000. HeLa Exon1htt(103Q)mCFP, aggregate imaging; zero = plate's median compound well. inhibition, % at 1.5 µM;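 active = inhibition of aggregate fluorescence above about 70%, also judged a hit by eye on the cell image, limit read from the data, passing the limit was not always enough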;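 also: cells exposed to compound for three days before fixation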
D1 mod – D1 dopamine receptor (human) allosteric modulation; hit rate 5.9% among 58,000; HEK293 D1, CRE-luciferase, dopamine EC30 potentiation; actives deviate in either direction; B-score at 10 µM; AID 641;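 active = luminescence count or its row- and column-corrected plate score outside the 99.7% band of the plate's sample wells, on either side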
Target sequence (P21728 whole entry, looked up): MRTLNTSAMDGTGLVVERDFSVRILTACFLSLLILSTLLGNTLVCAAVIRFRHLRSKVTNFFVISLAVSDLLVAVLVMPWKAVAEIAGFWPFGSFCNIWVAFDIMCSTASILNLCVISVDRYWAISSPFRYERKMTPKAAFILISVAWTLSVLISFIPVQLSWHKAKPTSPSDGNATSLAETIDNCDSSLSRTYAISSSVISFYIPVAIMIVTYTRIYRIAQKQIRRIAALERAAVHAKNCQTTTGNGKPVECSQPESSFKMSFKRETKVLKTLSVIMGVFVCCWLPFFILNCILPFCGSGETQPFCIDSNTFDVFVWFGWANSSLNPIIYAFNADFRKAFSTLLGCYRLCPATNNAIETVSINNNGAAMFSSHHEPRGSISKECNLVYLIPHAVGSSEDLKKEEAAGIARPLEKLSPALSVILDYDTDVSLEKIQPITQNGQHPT
M1 antag conf – M1 muscarinic receptor (rat) antagonism, confirmed. calcium response (max-min fluorescence) at 10 µM. CHO-M1 cells, Fluo-4 calcium, ACh EC80 antagonism; hits give low values. hit rate 43% among 1,700. shares compounds with M1 antag;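 active = calcium response below the same-plate mean of wells given acetylcholine alone at its 80%-effect dose, minus 3 SD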;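 also: raw fluorescence intensity difference in arbitrary instrument units and not normalized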
mGluR4 antag – selectivity test for M1 antagonists: human mGluR4 receptor | fluorescence response (max-min) at 10 µM | shares compounds with M1 antag | CHO-mGluR4 calcium flux, Fluo-4 fluorescence, glutamate EC80; hits give low values | hit rate 0.9% among 1,700;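 active = fluorescence response below the plate's average for near-maximal glutamate wells, less 3 SD of those wells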;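 also: raw unnormalized fluorescence span taken in the window right after glutamate addition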
Numbers without * were called inactive; ? = inconclusive; nt = no result given.

SMILES | M1 agonist | AP ELISA ortho | M1 antag | Htt clearance | D1 mod | M1 antag conf | mGluR4 antag
Cc1cc(NC(=O)CCC(=O)N(Cc2ccco2)C(C(=O)NC2CCCCC2)c2ccccc2)no1 (centres undefined) | nt | nt | nt | -36 | nt | nt | nt
COc1ccc(N2C(=O)CCC(C(=O)N3CCOCC3)C2c2ccc(F)cc2)cc1 (centres undefined) | 0.46 | 8 | -3.1* | -36 | nt | 542 | 227
Cc1ccc(C)c(N2C(=O)CC(N3CCN(Cc4ccc5c(c4)OCO5)CC3)C2=O)c1 (centres undefined) | -0.59 | 9 | -2.9* | nt | -0.7 | 542* | 178
Cc1cc2nc(NC3=NCN(CCCN4CCOCC4)CN3)nc(C)c2cc1C | 0.37 | 7 | -14* | nt | -0.71 | 22* | 189
CCC(=O)Nc1nc2ccc(S(C)(=O)=O)cc2s1 | nt | nt | nt | 62 | nt | nt | nt
COC(=O)c1[nH]c2ccccc2c1NC(=O)CCN1CCN(C2CCCCC2)CC1 | -0.83 | 13 | -3.7* | -7 | -0.43 | 389* | 230
COc1ccc(-c2noc(CSc3nc4ccccc4c(=O)n3-c3ccccc3)n2)cc1OC | 0.0052 | 4 | -3.9* | nt | nt | 671 | 235
CCOc1cc(-c2cc(-c3ccc(C)o3)nc(N)c2C#N)ccc1O | nt | nt | nt | -20 | nt | nt | nt
CN(C(=O)c1cc2n(n1)C(C(F)(F)F)CC(c1ccco1)N2)c1ccc(OC(F)(F)F)cc1 (centres undefined) | 0.44 | 4 | 0.72 | 2 | 0.78 | nt | nt
CC(=O)C1=C(C)Nc2ncnn2C1c1ccc(Cl)cc1Cl (centres undefined) | -0.06 | 12 | 0.44 | 44 | -0.12 | nt | nt
Cc1ccc(CNC(=O)C2CCCN(c3nc4ccccc4o3)C2)cc1 (centres undefined) | -0.72 | 10 | 0.32 | nt | 0.65 | nt | nt
Cc1cc(O)c(-c2cc(C(=O)NCc3ccc4c(c3)OCO4)[nH]n2)cc1C | 1.4 | 2 | -0.081 | nt | -0.21 | nt | nt
CCn1nnc(-c2ccccc2NC(=O)C(F)(F)F)n1 | -0.62 | 1 | -0.041 | 0 | 0.77 | nt | nt
C=C(C)COc1ccc2c(C)c(CC(=O)OC)c(=O)oc2c1C | -1.2 | -3 | -2* | nt | 0.3 | 641 | 225
CC(=O)N1CCC2(CC1)C(C#N)=C(N)Oc1n[nH]c(CSc3ccc(C)cc3)c12 | -0.42 | 6 | -2.4* | nt | -0.13 | 676 | 127*
CN(C)c1nc(Oc2ccc(/C=N/O)cc2)nc(N(C)C)n1 | -2e-05 | 18 | 0.83 | nt | 0.98 | nt | nt
O=C1NC2=C(C(=O)CCC2)C(c2ccc3ncccc3c2)N1 (centres undefined) | 0.58 | 5 | -1.2 | nt | 1.5 | nt | nt
COc1cccc(CNC(=O)CCn2c(=O)oc3ccccc32)c1 | -0.32 | 9 | -3.5* | -27 | 0.19 | 538 | 253
O=C(CCCSc1nc2ccccc2s1)Nc1nccs1 | -0.048 | 18 | -2.7* | nt | 2.1 | 620 | 243
Cc1ccc(C)c(S(=O)(=O)Nc2ccc3scnc3c2)c1 | 0.87 | 6 | 0.45 | 12 | 1.1 | nt | nt
O=C(NC12CC3CC(CC(C3)C1)C2)N1CCN(C(=O)C2CCCO2)CC1 (centres undefined) | -0.68 | 6 | -1.8* | nt | -0.39 | 542 | 209
CCOC(=O)c1[nH]c2ccc(OC)cc2c1NC(=O)CCN1CCc2ccccc2C1 | 1.4 | nt | -3.1* | -14 | nt | 418* | 183
COc1c(C)cc(Br)cc1C(=O)O | 0.48 | -10 | -13* | 21 | -0.28 | 710 | 203
Cc1oc2nc(SCCCC(=O)NCCO)nc(N)c2c1C | 0.76 | 5 | 0.14 | -28 | -0.1 | nt | nt
COc1cccc(-n2c(SCC(=O)N3CCCC3)nc3c([nH]c4ccccc43)c2=O)c1 | 0.68 | 5 | -0.24 | ? | 0.54 | nt | nt
SMILES | M1 agonist | AP ELISA ortho | M1 antag | Htt clearance | D1 mod | M1 antag conf | mGluR4 antag
C=CCNc1nc(N2CCCC2)nc2ccccc12 | -0.83 | -4 | -3.4* | -83 | -4.5* | 581 | 265
O=C(NCC1CCCO1)c1c(O)c2c([nH]c1=O)CCCC2 (centres undefined) | 0.28 | -1 | -3.6* | nt | 1.2 | 555 | 245
CCSc1nnc2c(n1)OC(c1ccc(C(=O)O)cc1)N(C(C)=O)c1ccccc1-2 (centres undefined) | 0.2 | 16 | -0.53 | nt | -0.12 | nt | nt
CCCc1n[nH]c2c1C(=O)C(C(=O)OC)C(C)(C)C2 (centres undefined) | 0.49 | -1 | -0.12 | nt | 1.7 | nt | nt
CCCCn1c(Cc2ccccc2)n[nH]c1=S | -0.46 | -1 | -12* | nt | -0.27 | 53* | 263
Cn1c(C(=O)N2CCCC(C(=O)NCCc3ccccc3)C2)cc2sccc21 (centres undefined) | -1.1 | 21 | -6.1* | nt | -0.48 | 328* | 248
Cn1c(C(=O)NCCN2CCN(Cc3ccccc3)CC2)cc2c(=O)n(C)c3ccccc3c21 | 0.043 | 25 | -6.9* | nt | -0.54 | 288* | 263
CCCC1COC(Cn2cncn2)(c2ccc(C)cc2)O1 (centres undefined) | 1.2 | -6 | -13* | nt | 2.5 | 667 | 245
NC(=O)c1nsc(C(=O)N(CC(=O)NCc2ccc3c(c2)OCO3)C2CCCC2)c1N | 1.4 | 7 | -1 | 4 | 0.057 | nt | nt
CCOc1ccc(-c2nn[nH]n2)cc1 | 0.8 | 7 | 0.044 | nt | -0.5 | nt | nt
C=C1CSc2nc3ccccc3c(=O)n21 | nt | nt | nt | 0 | nt | nt | nt
COCCCNC(=O)CSC1=Nc2ccccc2C2=NC(CC(=O)NCc3ccccc3)C(=O)N12 (centres undefined) | 0.033 | 14 | -2.5* | -10 | -0.064 | 678 | 246
O=C(NCc1ccco1)C(c1cccs1)N(C(=O)C1COc2ccccc2O1)c1cccc(O)c1 (centres undefined) | 2.2 | 5 | -1.6 | 13 | nt | nt | nt
Cc1cc(C)n(-c2c(F)c(F)c(CN3CCCCC3)c(F)c2F)n1 | 0.028 | nt | -2.5* | nt | nt | 640 | 187
CCOC(=O)Cn1c(CN(Cc2ccccc2)Cc2ccccc2)nc2c1c(=O)n(C)c(=O)n2C | 1.6 | -11 | -0.2 | -22 | 0.045 | nt | nt
Cc1ccc(-c2cc(C(=O)NCc3ccc4c(c3)OCO4)[nH]n2)c(O)c1C | 0.36 | 3 | -1.6* | nt | -0.049 | 653 | 195
CCN(CCCNC(=O)c1c(C)cc(=O)oc1C)c1cccc(C)c1 | -0.2 | 17 | -2.9* | nt | -0.86 | 522* | 266
Cc1c(C(=O)OCCN2CCCCC2)oc2ccccc12 | 0.61 | -4 | -10* | 22 | -0.05 | 13* | 226
COCCNC(=O)CN1CCN(C(c2ccccc2)c2ccccc2)CC1 | -0.85 | -16 | -1.2* | -109 | 1.1 | 569 | 250
OC(Cn1cccn1)c1ccccc1 (centres undefined) | 0.46 | -8 | 0.46 | 11 | 0.27 | nt | nt
Cc1c(Cl)cccc1NC(=O)C1NC(=O)CC1c1ccccc1 (centres undefined) | nt | nt | nt | 21 | nt | nt | nt
COc1ccc(-c2noc(CCCC(=O)NCCc3ccccc3)n2)cc1OC | -0.69 | 12 | -1.3 | -53 | 0.59 | nt | nt
OC(CCN1CCCCC1)(c1ccccc1)c1ccccc1 | 1.9 | 12 | -12* | nt | -0.43 | 23* | 244
Cc1c(N(C(=O)Nc2ccccc2)C2=NCC(C)S2)c(=O)n(-c2ccccc2)n1C (centres undefined) | 0.66 | 19 | -4.4* | nt | 0.022 | 604 | 242
COc1ccc(-c2cnn(-c3ccccc3)c2N)cc1OC | 0.21 | 15 | -0.046 | nt | 0.035 | nt | nt
